# Screening data: PubChem BioAssay, several laboratories
# ADAM10 inh: inhibits human ADAM10 | recombinant ADAM10, EDANS/DABCYL FRET peptide cleavage, 3 h | 370,000 tested, 0.62% active | inhibition, % at 7 µM | O14672;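 active = inhibition above a per-campaign cutoff equal to the mean of compounds falling between control-based bounds plus 3 SD, cut at about 20% in these data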;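 note: 0% = DMSO wells while the 100% control is not disclosed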
# Target sequence (O14672 214-748 limits assumed): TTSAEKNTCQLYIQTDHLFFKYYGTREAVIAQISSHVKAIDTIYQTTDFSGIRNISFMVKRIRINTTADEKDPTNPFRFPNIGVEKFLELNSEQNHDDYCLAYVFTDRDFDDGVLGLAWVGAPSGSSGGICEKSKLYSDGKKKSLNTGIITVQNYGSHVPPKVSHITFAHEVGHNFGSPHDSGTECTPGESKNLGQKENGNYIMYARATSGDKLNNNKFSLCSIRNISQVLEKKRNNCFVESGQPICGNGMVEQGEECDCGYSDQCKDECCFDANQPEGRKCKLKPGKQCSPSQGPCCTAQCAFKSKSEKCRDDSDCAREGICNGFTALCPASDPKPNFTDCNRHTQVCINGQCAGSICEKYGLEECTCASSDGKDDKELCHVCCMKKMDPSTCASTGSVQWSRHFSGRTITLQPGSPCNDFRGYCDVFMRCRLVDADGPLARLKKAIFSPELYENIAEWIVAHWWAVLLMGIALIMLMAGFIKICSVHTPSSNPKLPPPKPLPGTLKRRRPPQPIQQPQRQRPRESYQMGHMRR
# MPTP block: blocks calcium-induced mitochondrial swelling. 360,000 tested, 1.4% active. isolated mouse mitochondria, Ca2+ swelling absorbance, 30 min. inhibition, % at 10 µM;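 active = inhibition of 50% or more, scaled per plate between neutral and stimulator controls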;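 note: 0% = DMSO wells given calcium and 100% = 1 mM EGTA wells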
# ADAM17 inh: inhibitors of human ADAM17. AID 720648. P78536. 370,000 tested, 0.83% active. recombinant ADAM17, EDANS/DABCYL FRET peptide cleavage. inhibition, % at 6.95 µM;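 active = inhibition above the mean of compounds lying between control limits plus 3 SD, set per campaign, cut at about 8.5% in these data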;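 note: 0% = DMSO-only wells as the low control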
# V-ATPase pHluor: regulators of yeast V-ATPase proton transport. S. cerevisiae, pHLuorin cytosolic pH fluorescence. response, % at 10 µM. 350,000 tested, 0.37% active. AID 504577; in the data active = response mostly above about 7.3%, no sharp cut-off; inactive = mostly below about 5.4%; note: actives read high
# Lipid droplet: modulators of hepatic lipid droplet formation. AML12 mouse hepatocytes, oleate lipid droplets, BODIPY imaging. inhibition, % at 6.5 µM. 240,000 tested, 0.4% active;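 active = lipid droplet intensity inhibited by at least 50%, with more than 500 cells counted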
#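 Assay system: AML12 hepatocytes (mouse) / Also added: 100 µM oleic acid challenge / Times: overnight treatment with compound plus oleate / Detection: high-content imaging of BODIPY-stained droplets and DAPI nuclei / Evaluation: % inhibition of lipid droplet signal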
# aDG glyco act: increases alpha dystroglycan glycosylation. Pro5-aDG cells, alpha-DG glycosylation AlphaScreen (IIH6); 0% Pro5, 100% B10-LARGE cell signal. activation, % at 10 µM. 360,000 tested, 0.22% active. AID 624168;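 active = activation of at least 8% versus controls, or a plate z-score of at least 8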;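 note: Pro5 are CHO cells carrying HIG-tagged alpha-DG that lacks glycosylation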
# MPTP counter: Rhodamine 123 counter-screen of mitochondrial pore hits. inhibition, % at 10 µM. 5,000 tested, 78% active. isolated mitochondria, membrane potential, Rhodamine 123 fluorescence. AID 624504. shares compounds with MPTP block; in the data active = inhibition above about 22%;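 note: 0% = DMSO vehicle and 100% = positive control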
# MPTP abs DR: dose response confirmation of mitochondrial permeability transition pore inhibitors; IC50, µM; isolated mitochondria swelling, absorbance; 780 tested, 58% active; AID 651561; shares compounds with MPTP block; in the data active = IC50 below about 20 µM
# MPTP cs DR: counter-screen for mitochondrial permeability transition pore inhibitors, dose response. 780 tested, 49% active. IC50, µM. isolated mitochondria counterscreen, fluorescence read-out. shares compounds with MPTP block. AID 651564; in the data active = IC50 below about 80 µM
# * marks the source's active call; other numbers are inactive results; i = inactive; . = no result given; + = active, no number. An excerpt weighted towards active compounds, which were near 3.1% of everything screened.
SMILES,ADAM10 inh,MPTP block,ADAM17 inh,V-ATPase pHluor,Lipid droplet,aDG glyco act,MPTP counter,others
CCOc1ccc(OCC)c(NC(=O)CSc2nc3ccccc3c(=O)n2C)c1,-5,93*,0,5,.,2,75*,
CC(=O)N1CCCN(S(=O)(=O)c2ccc3c(c2)oc(=O)n3C)CC1,-2,.,1,.,.,.,.,
COC(=O)C1CCN(Cc2ccc(OCCCN3CCN(c4ccc([N+](=O)[O-])cc4)CC3)cc2)CC1,3,96*,-1,0,-11,0,82*,
Cn1c(=O)c2cc(S(=O)(=O)NCCC(=O)Nc3ccc(Cl)cc3)ccc2n(C)c1=O,1,-1,4,11,.,0,.,
COc1ccc(CN2CCC(CNC(=O)NCc3ccccc3)CC2)cc1,-11,.,4,.,.,.,.,
c1ccc(CC[C@@H]2CC[C@@H](CCc3ccccc3)N2)cc1,-2,69*,-3,5,.,0,-5,MPTP abs DR=10*;MPTP cs DR=>80
O=S(=O)(Nc1nc2ccccc2nc1Nc1ccc(N2CCOCC2)cc1)c1cc(Cl)ccc1Cl,-2,86*,-2,-2,-18,0,77*,
COc1ccc(C(NC(=O)C2CCCCC2)c2c(O)ccc3ccccc23)cc1 (stereo unspecified),-10,81*,-3,-1,29,1,69*,
CCOC(=O)c1cnc(SCC(=O)Nc2ccc(N3CCOCC3)c(Cl)c2)nc1N,-10,0,-2,4,.,0,.,
COc1ccc(NS(=O)(=O)c2ccc(-c3coc(C)n3)cc2)cc1OC,-6,98*,-4,-4,-66,2,83*,
O=[N+]([O-])c1ccc(N/N=C2\CC3CC=CC23)c([N+](=O)[O-])c1 (stereo unspecified),11,92*,-4,-2,5,0,75*,
CCC(Sc1nc(C)cc(=O)[nH]1)C(=O)Nc1sc2c(c1C#N)CCCC2 (stereo unspecified),-5,58*,4,1,.,0,69*,
COC(=O)c1ccc(Cn2ccc3ccc(-c4ccc5ccn(Cc6ccccc6)c5c4)cc32)cc1,-27,.,-6,.,.,.,.,
CCOC(=O)c1ccc(S(=O)(=O)N2CCN(S(=O)(=O)CC)CC2)cc1,-12,60*,-2,-2,.,1,-1,MPTP abs DR=>100;MPTP cs DR=>80
Cc1ccc(S(=O)(=O)Nc2ccc3ccccc3n2)cc1,-50,2,-19,-2,1,0,.,
O=NN(CCc1ccncc1)c1ccc(OCc2ccccc2)cc1,1,93*,-3,-3,-2,7,89*,
O=C(CSc1ncnc2c1oc1ccccc12)N1CCCc2ccccc21,3,79*,-4,-2,4,0,72*,
Cc1sc2nc(COC(=O)CNC(=O)c3ccc(F)cc3Cl)[nH]c(=O)c2c1C,3,.,5,.,.,.,.,
Cc1nonc1NC(=O)CSc1nc(C23CC4CC(CC(C4)C2)C3)nc2ccccc12,-3,79*,-5,-2,-16,1,72*,
COc1cc(NC(=S)Nc2ccc(Br)cc2Cl)c(OC)cc1Cl,2,90*,1,-1,-13,0,89*,
CN(C)c1ccc(C(CN)c2c[nH]c3ccccc23)cc1 (stereo unspecified),-3,2,-4,-2,3,0,.,
O=[N+]([O-])c1ccc(NC(=S)NCCc2ccc(Cl)cc2)cc1,18,88*,6,3,-1,0,85*,
CCCOc1cccc(C(=O)NC(=S)Nc2ccc(N3CCN(C)CC3)cc2)c1,-4,76*,-3,0,-3,6,-8,MPTP abs DR=7.1*;MPTP cs DR=39*
CC(=O)NC(=S)Nc1sc2c(c1C#N)CCCCC2,-9,84*,0,3,6,0,77*,
COC(=O)C1CN(Cc2ccccc2)CCS(=O)(=O)N1Cc1ccc(OC)cc1 (stereo unspecified),4,.,-2,.,.,.,.,
SMILES,ADAM10 inh,MPTP block,ADAM17 inh,V-ATPase pHluor,Lipid droplet,aDG glyco act,MPTP counter,others
CC(Sc1nc(N)cc(=O)[nH]1)C(=O)Nc1sc2c(c1C#N)CCCC2 (stereo unspecified),1,76*,0,0,-1,0,94*,
CCOC(=O)c1[nH]c(C)c(/C(O)=C2\C(=O)C(=O)N(CCN3CCOCC3)C2c2cccs2)c1C (stereo unspecified),2,+,3,2,.,0,1,
CCOc1cc(CNCCc2ccc(S(N)(=O)=O)cc2)ccc1OCc1ccccc1,6,105*,1,1,.,5.7*,41*,
Cc1ccccc1NC(=S)NC1CCCC1,-2,1,-4,0,-12,0,.,
N#C/C(N=Nc1ccccc1O)=N\Nc1ccccc1O,2,126*,-1,-2,.,0,44*,
O=C(Cc1cccc2ccccc12)NC(NC(=S)Nc1ccccc1Cl)C(Cl)(Cl)Cl (stereo unspecified),-2,79*,1,3,-2,2,70*,
Cc1ccc(S(=O)(=O)n2ccc(-c3c(-c4ccccc4)noc3C)n2)cc1,11,.,5,.,.,.,.,
O=C(Nc1ccc(Cl)c(Cl)c1)C1CCN(c2ncccn2)CC1,-23,.,-5,.,.,.,.,
O=[N+]([O-])c1ccc(N/N=C\c2ccccc2OCc2ccccc2)cc1,-12,97*,-1,13,24,0,76*,
CC(C(=O)Nc1cccnc1)c1ccc([N+](=O)[O-])cc1 (stereo unspecified),7,0,0,-6,7,1,.,
COC1=C[C@H](C(=O)NCc2ccc(Br)cc2)[C@H](C)[C@@H](c2ccccc2)CC1=O,9,.,7,.,.,.,.,
CC1=C([N+](=O)[O-])C(c2ccccc2)C2=C(N1)c1ccccc1C2=O (stereo unspecified),5,88*,1,1,-12,0,65*,
COc1ccc(Cl)cc1NC(=O)c1ccco1,11,80*,1,1,-1,0,1,MPTP abs DR=i;MPTP cs DR=>80
COc1cc(NC(=O)c2ccccc2)c(C)cc1NC(=O)CSc1nnc(-c2ccco2)n1Cc1ccco1,0,.,3,.,.,.,.,
Cc1ccc(NC(=O)Cn2nnc(-c3ccccc3F)n2)cc1C,-8,.,-1,.,.,.,.,
FC(F)(F)c1cnc(N2CCCN(C(=S)Nc3ccccc3)CC2)c(Cl)c1,10,70*,0,-3,4,0,51*,
COC(=O)[C@]12CCCCC=C1N(Cc1ccc(OC)cc1)C(=O)[C@@H]2CC(=O)NCc1cccs1,1,.,2,.,.,.,.,
Cc1ccc2c(c1)N(CCCC(=O)N(C)Cc1ccccc1Cl)C(=O)CO2,-1,.,1,.,.,.,.,
Cc1ccc(OCC(=O)N2CCN(c3nnc(-c4ccc(C)cc4)c4ccccc34)CC2)cc1,-6,84*,-3,-2,14,2,22*,
